Assay outcomes as filed in PubChem.
Rows were chosen to be rich in hits. Some 6.4% of all compounds tested hit in one or more screens of this group.
MPTP inh – blocks calcium-induced mitochondrial swelling; inhibition, % at 10 µM; isolated mouse mitochondria, Ca2+ swelling absorbance, 30 min; 360,000 compounds, 1.4% hits;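 active = inhibition of 50% or more, scaled per plate between neutral and stimulator controls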
GRIN3A LBD mod – NR3A (human) ligand-binding domain modulation | NR3A LBD differential scanning fluorimetry, Tm shift; 0% = protein alone, 100% = glycine-bound protein | Tm shift relative to glycine control, % at 25 µM | 340,000 compounds, 2.5% hits | AID 1259313;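 active = melting temperature shift of at least 10% of the positive control shift, at one fixed dose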
EBV gp42 block – EBV gp42 inhibition; Q1HVG2; Fluorescence polarization binding assay, mP read-out; inhibition, % (tested at 21.74 µM); 220,000 compounds, 0.42% hits; AID 1085; in the data active = inhibition above about 50%
Target sequence (Q1HVG2 whole entry, looked up): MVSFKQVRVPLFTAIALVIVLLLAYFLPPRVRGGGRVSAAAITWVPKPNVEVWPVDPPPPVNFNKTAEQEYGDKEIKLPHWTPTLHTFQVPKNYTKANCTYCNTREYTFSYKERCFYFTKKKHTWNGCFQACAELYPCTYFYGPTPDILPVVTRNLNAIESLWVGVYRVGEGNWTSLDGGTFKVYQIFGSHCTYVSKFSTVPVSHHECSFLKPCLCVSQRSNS
CHOP inh – CHOP inhibition in unfolded protein response | inhibition, % at 10 µM | 220,000 compounds, 3.8% hits | CHO-K1 CHOP-promoter luciferase, tunicamycin-induced, 15-18 h | AID 2732;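 active = compounds that reduced the stress-induced luciferase reporter signal by more than about 70% of percent inhibition, limit read from the data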
TbMetRS inhib – blocks T. brucei methionyl-tRNA synthetase activity | AID 624268 | inhibition, % at 11.9 µM | 360,000 compounds, 0.4% hits | purified T. brucei MetRS, ATP depletion, Kinase-Glo luminescence;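 active = inhibition above a per-plate cutoff of the control wells' mean inhibition plus 3 SD, cut at about 5.5% in these data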
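assay system = parasite MetRS enzyme | timing = 15 min preincubation, 2 h reaction, all 25 °C | evaluation = percent inhibition relative to median high and low control wells | medium = HEPES buffer containing pyrophosphatase, BSA, spermine, DTT | compound = single dose, 11.9 µM final nominal, 0.9% final DMSO | detection = Kinase-Glo luminescence, ATP depletion format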
WT yeast gro inh – growth inhibition of WT yeast, mitochondrial fusion screen; 190,000 compounds, 2.1% hits; mitochondrial fusion phenotypic screen, WT strain; inhibition, % at 10 µM; in the data active = inhibition above about 58%; tested in S. cerevisiae
Large screens that a line does not name were inactive.

Cc1cc(C(=O)OCC(=O)N2CCc3ccccc32)c(C)o1	CHOP inh 82
CCCc1nnc(NC(=O)CN2C(=O)c3ccccc3C2=O)s1	none
CC(=O)c1ccc(S(=O)(=O)NCc2ccc(C(=O)N(C)CC(=O)Nc3cccc(F)c3)cc2)cc1	none (no result: EBV gp42 block, CHOP inh, WT yeast gro inh)
O=C(Nc1ccc2c(c1)CCC2)c1ccccc1	GRIN3A LBD mod 14
Cc1ccc(/C=C2\SC(=S)N(CCC(=O)NNC(=O)c3ccc(O)cc3)C2=O)cc1	GRIN3A LBD mod 22.9 (no result: EBV gp42 block, CHOP inh, WT yeast gro inh)
CC1(C)OC(=O)C(=CNC(=O)c2c(F)cccc2F)C(=O)O1	CHOP inh 73
COC(=O)c1ccc(S(=O)(=O)N2CCCC2)o1	none
Cc1ccc(NC(CNS(=O)(=O)c2ccc(Cl)cc2)c2ccccc2)cc1 (configuration not stated)	GRIN3A LBD mod 11.3, CHOP inh 103.8, WT yeast gro inh 87.7
CCN1CC=C2C(C#N)=C(N)C(C#N)(C#N)[C@H](c3cccc(OC)c3OC)[C@H]2C1	none (no result: EBV gp42 block, CHOP inh)
Cc1cccc(-c2nnc3sc(-c4ccccc4)nn23)c1	CHOP inh 77.0
Cc1ccc(/C=C/c2onc(C)c2S(=O)(=O)N2CCC(C(=O)NC(C)(C)C)CC2)cc1	none (no result: EBV gp42 block, CHOP inh, WT yeast gro inh)
S=C(NCCc1ccccc1)N/N=C/C1CCCCC1	WT yeast gro inh 72 (no result: MPTP inh, GRIN3A LBD mod, TbMetRS inhib)
Cc1nc2ccc(S(=O)(=O)N(C)CC(=O)N3CCc4ccccc4C3)cc2s1	none (no result: WT yeast gro inh)
O=C(CSc1n[nH]c(-c2ccco2)n1)Nc1ccc(Br)cc1	GRIN3A LBD mod 14 (no result: EBV gp42 block, CHOP inh, WT yeast gro inh)
CC(O)Cn1cnc2c1c(=O)n(C)c(=O)n2C (configuration not stated)	none
CC(=O)c1sc(N/N=C/c2cccc(O)c2)nc1C	GRIN3A LBD mod 13.7
Cc1cc(C)c(S(=O)(=O)c2c(C)cccc2C)c(OCC(C)C)n1	CHOP inh 74
CCN1CC=C2C(C1)C(c1ccc(Cl)s1)C(C#N)=C(N)C2(C#N)C#N (configuration not stated)	EBV gp42 block 88
Cc1ccc(N=Cc2c(C)[nH]n(-c3nc4ccccc4[nH]3)c2=O)cc1	WT yeast gro inh 84.4
CCCCCNC(=O)C(=O)C1C(=O)Nc2ccccc21 (configuration not stated)	GRIN3A LBD mod 28 (no result: WT yeast gro inh)
CC(=O)c1ccccc1NC(=O)COC(=O)c1ccccc1NC(=O)c1ccccc1	none
CCC(CC)n1[nH]c(=O)cc1N	GRIN3A LBD mod 14
CCN(CC)CCNC(=O)C(=O)Nc1cc2c3c(c1)CCC(=O)N3CCC2	none (no result: EBV gp42 block, CHOP inh, WT yeast gro inh)
O=C(C=C=Nc1ccccc1)C(=O)N=C=Cc1ccccc1	CHOP inh 95.7 (no result: WT yeast gro inh)
Cc1ccc(-c2noc(CN(C(=O)C(c3ccccc3)c3ccccc3)C(C)C)n2)cc1	none
CCc1nnc(NC(=O)CSc2nc(C3CCCCC3)nc3ccccc23)s1	none
CCCNC(=O)c1cc(C2CCCCN2S(=O)(=O)c2ccc(OC)cc2)on1 (configuration not stated)	none (no result: GRIN3A LBD mod, EBV gp42 block, CHOP inh, WT yeast gro inh)
COc1ccc2nc(NS(=O)(=O)c3ccc(NC(C)=O)cc3)sc2c1	none
COC(=O)C1CCN(C(c2ccc(OC)c(OC)c2)c2sc3nc(C)nn3c2O)CC1 (configuration not stated)	GRIN3A LBD mod 13
O=C(COc1ccc2ccc(=O)oc2c1)Nc1ccc(CN2CCOCC2)cc1	none (no result: EBV gp42 block, CHOP inh, WT yeast gro inh)
COC(=O)c1ccccc1NC(=O)CN1C(=O)NC2(CCCCCCC2)C1=O	none (no result: EBV gp42 block, CHOP inh, WT yeast gro inh)
Oc1ccc(/C=N/N2CCN(C3c4ccccc4-c4ccccc43)CC2)cc1O	CHOP inh 91 (no result: WT yeast gro inh)
CCCNC(=S)N1CC2(C)CN(C(=O)C(=O)OCC)CC(C)(C1)C2=O	none
O=S(=O)(Nc1cccc2ncccc12)c1cccs1	WT yeast gro inh 59.2 (no result: CHOP inh)
COC(=O)[C@]1(C)CCC[C@@]2(C)C3CC[C@@]4(C)C[C@]3(CCC21)CC(=O)N4 (some centres not stated)	none (no result: EBV gp42 block, CHOP inh, WT yeast gro inh)
COc1ccc(NC(=O)c2nc3ccccc3s2)cc1	none
Cc1cc(C)c(Cn2ncn(-c3ccc(Br)cc3)c2=O)c(C)c1	none
O=S(=O)(NCC1COc2ccccc2O1)c1ccccc1F (configuration not stated)	none (no result: EBV gp42 block, CHOP inh, WT yeast gro inh)
O=C(CC1Sc2ccccc2NC1=O)c1ccc(Br)cc1 (configuration not stated)	CHOP inh 72
COc1ccc(NC(=O)CN(c2ccc(C)cc2)S(=O)(=O)c2c(C)nn(C)c2C)cc1	none (no result: EBV gp42 block, CHOP inh, WT yeast gro inh)
N=c1n(CC(=O)c2ccc(Br)cc2)c2ccccc2n1Cc1ccccc1	none (no result: EBV gp42 block, CHOP inh, WT yeast gro inh)
Cc1ccc(-c2csc(N3CCC(C(N)=O)(N4CCCCC4)CC3)n2)cc1	CHOP inh 81.7
CS(=O)(=O)c1ccc(Sc2nc3ccccc3[nH]2)c([N+](=O)[O-])c1	none
Nc1nc(-c2cc(O)ccc2[N+](=O)[O-])cc(-c2ccccc2)c1[N+](=O)[O-]	GRIN3A LBD mod 11 (no result: EBV gp42 block, CHOP inh, WT yeast gro inh)
CCN(CC)CC(=O)Nc1cccc2c1C(=O)c1ccccc1C2=O	CHOP inh 77
NC(=O)c1ccc(NC(=O)c2ccc(COc3ccccc3Br)cc2)cc1	GRIN3A LBD mod 22 (no result: EBV gp42 block, CHOP inh, WT yeast gro inh)
N#Cc1ccccc1OCC(=O)OCC(=O)NCc1ccc2c(c1)OCO2	none (no result: EBV gp42 block, CHOP inh, WT yeast gro inh)
Oc1ccc2ccccc2c1C=Nc1ccc(Cl)cn1	EBV gp42 block 82
O=C(Nc1ccc(N2C(=O)C3C4C=CC(C4)C3C2=O)cc1)Nc1nnc(C(F)(F)F)s1 (configuration not stated)	GRIN3A LBD mod 20
COc1cc(C(=O)NC(=S)Nc2ccc(N3CCCC3)cc2)cc(OC)c1OC	CHOP inh 75
COc1ccc(N(C(=O)c2snc(C(N)=O)c2N)C(C(=O)NC2CCCC2)c2cccs2)cc1OC (configuration not stated)	none (no result: EBV gp42 block, CHOP inh, WT yeast gro inh)
CCCOc1ccc(CNC(=S)Nc2ccccc2)cc1Cl	GRIN3A LBD mod 18 (no result: EBV gp42 block, CHOP inh, WT yeast gro inh)
CCC(=O)Nc1cccc(-c2cn3cccc(C)c3n2)c1	GRIN3A LBD mod 15 (no result: WT yeast gro inh)
O=C(CN(C1CCCCC1)C1CCCCC1)N1CCc2ccccc2C1	CHOP inh 87
O=C(Nc1ncccc1Cl)C(Sc1ccccc1)c1ccccc1 (configuration not stated)	CHOP inh 75
Nc1c(C(=O)NCC2CCCO2)sc2nc3c(c(-c4ccco4)c12)CC/C3=C\c1ccco1 (configuration not stated)	EBV gp42 block 98.2
c1ccc(CSc2nc3ccccc3[nH]2)cc1	none (no result: WT yeast gro inh)
O=C(Nc1ccccc1C(=O)N1CCOCC1)c1cccnc1	none
Cc1ccc2nc(-c3ccc(Br)cc3)cc(C(=O)NCC3CCCO3)c2c1 (configuration not stated)	none (no result: GRIN3A LBD mod, EBV gp42 block, CHOP inh, WT yeast gro inh)
Cc1ccccc1Cn1cnc2c(cnn2C(C)(C)C)c1=O	none
Cc1cc(C)c(Nc2cc(S(=O)(=O)O)c(N)c3c2C(=O)c2ccccc2C3=O)c(C)c1	GRIN3A LBD mod 547
Cc1cccc(Oc2ccc(NC(=O)C3CC=CCC3C(=O)O)cc2)c1 (configuration not stated)	none
COc1ccc(/C=C/C(=O)N2CCN(c3ccccn3)CC2)c2ccccc12	WT yeast gro inh 62.4
O=C(Nc1ccc2c(c1)oc1ccccc12)c1ccc(Br)o1	GRIN3A LBD mod 29
